# In ChEMBL document CHEMBL3632546 (Eur J Med Chem, 2015):
# Activity calls are given as the source filed them. The calls are words filed in the database; no cut-off is given here.
# Target: Cathepsin D (Homo sapiens) (UniProt P07339)
# Assay: Inhibition of human recombinant cathepsin D preincubated for 30 mins followed by substrate addition measured after 15 mins by fluorescence analysis
# Cathepsin D (Homo sapiens), sequence (P07339 65-162 limits assumed): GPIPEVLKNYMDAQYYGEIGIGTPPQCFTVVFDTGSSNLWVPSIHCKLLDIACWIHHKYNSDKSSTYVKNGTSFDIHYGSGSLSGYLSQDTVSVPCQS
# Cathepsin D (Homo sapiens), sequence (P07339 169-412 limits assumed): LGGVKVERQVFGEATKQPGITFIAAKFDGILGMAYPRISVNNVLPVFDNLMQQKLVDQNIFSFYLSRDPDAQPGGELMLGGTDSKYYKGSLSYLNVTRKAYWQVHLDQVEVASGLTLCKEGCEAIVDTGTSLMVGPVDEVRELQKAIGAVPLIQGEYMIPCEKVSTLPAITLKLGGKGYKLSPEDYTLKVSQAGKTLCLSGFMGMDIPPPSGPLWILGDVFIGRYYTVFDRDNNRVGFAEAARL
row,SMILES,inhibition
1,COCCCOc1cc(C[C@@H](C[C@H](N)[C@@H](O)C[C@H](C(=O)NCC(C)(C)Cn2cc(CCO)nn2)C(C)C)C(C)C)ccc1OC.Cl,inactive

# Tested on: Mus musculus
# Assay: Antihypersensitive activity in double transgenic hypertensive mouse harboring human angiotensinogen and human renin genes assessed as reduction of mean arterial blood pressure at 17 to 34 umol/kg, po monitored 24 hrs post dose
# Format: functional, organism-based
row,SMILES,Activity
1,COCCCOc1cc(C[C@@H](C[C@H](N)[C@@H](O)C[C@H](C(=O)NCC(C)(C)Cn2cc(CCO)nn2)C(C)C)C(C)C)ccc1OC.Cl,Active

# Tested on: Mus musculus
# Assay: Antihypersensitive activity in po dosed double transgenic hypertensive mouse harboring human angiotensinogen and human renin genes assessed as maximum reduction of mean arterial blood pressure monitored 24 hrs post dose
# Format: functional
row,SMILES,Activity
1,COCCCOc1cc(C[C@@H](C[C@H](N)[C@@H](O)C[C@H](C(=O)NCC(C)(C)Cn2cc(CCO)nn2)C(C)C)C(C)C)ccc1OC.Cl,40 mmHg

# Tested on: Mus musculus
# Assay: Antihypersensitive activity in po dosed double transgenic hypertensive mouse harboring human angiotensinogen and human renin genes assessed as reduction of mean arterial blood pressure monitored 24 hrs post dose
# Format: functional, organism-based
row,SMILES,Activity
1,COCCCOc1cc(C[C@@H](C[C@H](N)[C@@H](O)C[C@H](C(=O)NCC(C)(C)Cn2cc(CCO)nn2)C(C)C)C(C)C)ccc1OC.Cl,Dose-dependent effect

# Tested on: Mus musculus
# Assay: Antihypersensitive activity in po dosed double transgenic hypertensive mouse harboring human angiotensinogen and human renin genes assessed as time duration for sustained reduction of mean arterial blood pressure monitored 24 hrs post dose
# Format: functional
row,SMILES,Time
1,COCCCOc1cc(C[C@@H](C[C@H](N)[C@@H](O)C[C@H](C(=O)NCC(C)(C)Cn2cc(CCO)nn2)C(C)C)C(C)C)ccc1OC.Cl,14 h

# Tested on: Mus musculus
# Assay: Antihypersensitive activity in double transgenic hypertensive mouse harboring human angiotensinogen and human renin genes assessed as reduction of mean arterial blood pressure at 8.5 umol/kg, po monitored 24 hrs post dose
# Format: functional, organism-based
row,SMILES,Activity
1,COCCCOc1cc(C[C@@H](C[C@H](N)[C@@H](O)C[C@H](C(=O)NCC(C)(C)C(N)=O)C(C)C)C(C)C)ccc1OC,Active
2,COCCCOc1cc(C[C@@H](C[C@H](N)[C@@H](O)C[C@H](C(=O)NCC(C)(C)Cn2cc(CCO)nn2)C(C)C)C(C)C)ccc1OC.Cl,Active

# Target: T1, Renin (Homo sapiens, UniProt P00797)
# T1 sequence (P00797 whole entry): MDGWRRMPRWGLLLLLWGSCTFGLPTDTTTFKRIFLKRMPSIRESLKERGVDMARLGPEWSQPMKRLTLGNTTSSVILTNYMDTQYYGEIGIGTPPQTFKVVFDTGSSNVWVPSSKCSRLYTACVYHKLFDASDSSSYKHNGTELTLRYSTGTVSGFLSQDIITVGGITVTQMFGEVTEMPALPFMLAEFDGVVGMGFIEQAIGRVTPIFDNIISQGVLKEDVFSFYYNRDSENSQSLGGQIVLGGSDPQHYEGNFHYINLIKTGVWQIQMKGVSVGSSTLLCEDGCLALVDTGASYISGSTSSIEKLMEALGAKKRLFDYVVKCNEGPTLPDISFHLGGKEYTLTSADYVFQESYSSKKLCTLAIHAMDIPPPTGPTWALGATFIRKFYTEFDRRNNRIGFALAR
# Assay: Inhibition of human recombinant renin preincubated for 30 mins followed by substrate addition measured after 15 mins by fluorescence analysis
# In short: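 Fluorogenic renin kit (Ex/Em 490/520 nm). Reaction started with pre-warmed renin substrate (20 µM solution) and run 15 min at 37 °C. RFU read with substrate-only wells as background. Vehicle, buffer and peptide inhibitor (10 µM solution) controls included.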
row,SMILES,IC50
1,COCCCOc1cc(C[C@@H](C[C@H](N)[C@@H](O)C[C@H](C(=O)NCC(C)(C)Cc2cc(F)ccc2F)C(C)C)C(C)C)ccc1OC,12.4 nM
2,COCCCOc1cc(C[C@@H](C[C@H](N)[C@@H](O)C[C@H](C(=O)NCC(C)(C)Cc2ccccc2F)C(C)C)C(C)C)ccc1OC,9.2 nM
3,COCCCOc1cc(C[C@@H](C[C@H](N)[C@@H](O)C[C@H](C(=O)NCC(C)(C)Cc2c(F)cccc2F)C(C)C)C(C)C)ccc1OC,16.1 nM
4,COCCCOc1cc(C[C@@H](C[C@H](N)[C@@H](O)C[C@H](C(=O)NCC(C)(C)Cn2cc(CN(C)C)nn2)C(C)C)C(C)C)ccc1OC,1.9 nM
5,COCCCOc1cc(C[C@@H](C[C@H](N)[C@@H](O)C[C@H](C(=O)NCC(C)(C)CC2CCCCC2)C(C)C)C(C)C)ccc1OC,15.5 nM
6,COCCCOc1cc(C[C@@H](C[C@H](N)[C@@H](O)C[C@H](C(=O)NCCc2ccc3c(c2)OCO3)C(C)C)C(C)C)ccc1OC,11 nM
7,COCCCOc1cc(C[C@@H](C[C@H](N)[C@@H](O)C[C@H](C(=O)NCC(C)(C)Cc2cccc(OC)c2)C(C)C)C(C)C)ccc1OC,12.3 nM
8,COCCCOc1cc(C[C@@H](C[C@H](N)[C@@H](O)C[C@H](C(=O)NCC(C)(C)Cn2cc(CN3CCCCC3)nn2)C(C)C)C(C)C)ccc1OC,1 nM
9,COCCCOc1cc(C[C@@H](C[C@H](N)[C@@H](O)C[C@H](C(=O)NCC(C)(C)Cc2cccc(Cl)c2)C(C)C)C(C)C)ccc1OC,9.8 nM
10,COCCCOc1cc(C[C@@H](C[C@H](N)[C@@H](O)C[C@H](C(=O)NCC(C)(C)Cn2ccnn2)C(C)C)C(C)C)ccc1OC,2 nM
11,CCN(CC)Cc1cn(CC(C)(C)CNC(=O)[C@@H](C[C@H](O)[C@@H](N)C[C@H](Cc2ccc(OC)c(OCCCOC)c2)C(C)C)C(C)C)nn1,2.1 nM
12,COCCCOc1cc(C[C@@H](C[C@H](N)[C@@H](O)C[C@H](C(=O)NCC(C)(C)Cc2ccc(OC)cc2)C(C)C)C(C)C)ccc1OC,10.2 nM
13,COCCCOc1cc(C[C@@H](C[C@H](N)[C@@H](O)C[C@H](C(=O)NCC(C)(C)Cc2cccnc2)C(C)C)C(C)C)ccc1OC,2.2 nM
14,COCCCOc1cc(C[C@@H](C[C@H](N)[C@@H](O)C[C@H](C(=O)NCC(C)(C)Cn2cc(CN(C(C)C)C(C)C)nn2)C(C)C)C(C)C)ccc1OC,2.7 nM
15,COCCCOc1cc(C[C@@H](C[C@H](N)[C@@H](O)C[C@H](C(=O)N[C@H](C)c2ccc(Cl)cc2)C(C)C)C(C)C)ccc1OC,30 nM
16,COCCCOc1cc(C[C@@H](C[C@H](N)[C@@H](O)C[C@H](C(=O)NCC(C)(C)Cc2cccc(F)c2)C(C)C)C(C)C)ccc1OC,9.8 nM
17,COCCCOc1cc(C[C@@H](C[C@H](N)[C@@H](O)C[C@H](C(=O)NCC(C)(C)Cn2cc(C(C)O)nn2)C(C)C)C(C)C)ccc1OC (stereo partly drawn),1.1 nM
18,COCCCOc1cc(C[C@@H](C[C@H](N)[C@@H](O)C[C@H](C(=O)NCC(C)(C)Cc2ccncc2)C(C)C)C(C)C)ccc1OC,1.5 nM
19,COCCCOc1cc(C[C@@H](C[C@H](N)[C@@H](O)C[C@H](C(=O)NCC(C)(C)Cn2cc(CN3CCOCC3)nn2)C(C)C)C(C)C)ccc1OC,1.1 nM
20,COCCCOc1cc(C[C@@H](C[C@H](N)[C@@H](O)C[C@H](C(=O)NCC(C)(C)Cn2cc(C3(O)CCCC3)nn2)C(C)C)C(C)C)ccc1OC,5.2 nM

row,SMILES,IC50
1,COCCCOc1cc(C[C@@H](C[C@H](N)[C@@H](O)C[C@H](C(=O)NCC(C)(C)Cn2cc(CCO)nn2)C(C)C)C(C)C)ccc1OC.Cl,0.7 nM
2,COCCCOc1cc(C[C@@H](C[C@H](N)[C@@H](O)C[C@H](C(=O)N[C@@H](C)c2ccc(Br)cc2)C(C)C)C(C)C)ccc1OC,20.9 nM
3,COCCCOc1cc(C[C@@H](C[C@H](N)[C@@H](O)C[C@H](C(=O)NCC(C)(C)Cn2cc(-c3ccccn3)nn2)C(C)C)C(C)C)ccc1OC,1.5 nM
4,COCCCOc1cc(C[C@@H](C[C@H](N)[C@@H](O)C[C@H](C(=O)NCC(C)(C)Cc2ccc(OC(F)(F)F)cc2)C(C)C)C(C)C)ccc1OC,13.4 nM
5,COCCCOc1cc(C[C@@H](C[C@H](N)[C@@H](O)C[C@H](C(=O)NCC(C)(C)Cn2cc(C3CC3)nn2)C(C)C)C(C)C)ccc1OC,1.6 nM
6,COCCCOc1cc(C[C@@H](C[C@H](N)[C@@H](O)C[C@H](C(=O)NCC(C)(C)Cn2cc(-c3ccccc3)nn2)C(C)C)C(C)C)ccc1OC,5 nM
7,COCCCOc1cc(C[C@@H](C[C@H](N)[C@@H](O)C[C@H](C(=O)NCC(C)(C)Cc2ccc3ccccc3c2)C(C)C)C(C)C)ccc1OC,11.2 nM
8,CCCCCCc1cn(CC(C)(C)CNC(=O)[C@@H](C[C@H](O)[C@@H](N)C[C@H](Cc2ccc(OC)c(OCCCOC)c2)C(C)C)C(C)C)nn1,17.1 nM
9,CCCCc1cn(CC(C)(C)CNC(=O)[C@@H](C[C@H](O)[C@@H](N)C[C@H](Cc2ccc(OC)c(OCCCOC)c2)C(C)C)C(C)C)nn1,5.8 nM
10,COCCCOc1cc(C[C@@H](C[C@H](N)[C@@H](O)C[C@H](C(=O)NCC(C)(C)CCOc2ccccc2)C(C)C)C(C)C)ccc1OC,8.5 nM
11,COCCCOc1cc(C[C@@H](C[C@H](N)[C@@H](O)C[C@H](C(=O)N[C@@H](C)c2ccc(Cl)cc2)C(C)C)C(C)C)ccc1OC,15.2 nM
12,COCCCOc1cc(C[C@@H](C[C@H](N)[C@@H](O)C[C@H](C(=O)NCCc2ccccn2)C(C)C)C(C)C)ccc1OC,2.6 nM
13,COCCCOc1cc(C[C@@H](C[C@H](N)[C@@H](O)C[C@H](C(=O)NCCc2ccccc2Cl)C(C)C)C(C)C)ccc1OC,27.7 nM
14,COCCCOc1cc(C[C@@H](C[C@H](N)[C@@H](O)C[C@H](C(=O)NCC(C)(C)CCN2CCOCC2)C(C)C)C(C)C)ccc1OC,1.8 nM
15,COCCCOc1cc(C[C@@H](C[C@H](N)[C@@H](O)C[C@H](C(=O)NCC(C)(C)Cc2ccccc2)C(C)C)C(C)C)ccc1OC,34 nM
16,COCCCOc1cc(C[C@@H](C[C@H](N)[C@@H](O)C[C@H](C(=O)NCC(C)(C)Cn2cc(C(C)(C)C)nn2)C(C)C)C(C)C)ccc1OC,7 nM
17,COCCCOc1cc(C[C@@H](C[C@H](N)[C@@H](O)C[C@H](C(=O)NCC(C)(C)Cn2cc(CO)nn2)C(C)C)C(C)C)ccc1OC,0.9 nM
18,COCCCOc1cc(C[C@@H](C[C@H](N)[C@@H](O)C[C@H](C(=O)NCC(C)(C)Cn2cc(-c3ccc(C)cc3)nn2)C(C)C)C(C)C)ccc1OC,13.1 nM
19,COCCCOc1cc(C[C@@H](C[C@H](N)[C@@H](O)C[C@H](C(=O)NCCc2cccc(OC)c2)C(C)C)C(C)C)ccc1OC,7.2 nM
20,COCCCOc1cc(C[C@@H](C[C@H](N)[C@@H](O)C[C@H](C(=O)N[C@H](C)c2ccc(Br)cc2)C(C)C)C(C)C)ccc1OC,33.7 nM

# Target: T2, Cathepsin E (Homo sapiens) (UniProt P14091)
# T2 sequence (whole entry): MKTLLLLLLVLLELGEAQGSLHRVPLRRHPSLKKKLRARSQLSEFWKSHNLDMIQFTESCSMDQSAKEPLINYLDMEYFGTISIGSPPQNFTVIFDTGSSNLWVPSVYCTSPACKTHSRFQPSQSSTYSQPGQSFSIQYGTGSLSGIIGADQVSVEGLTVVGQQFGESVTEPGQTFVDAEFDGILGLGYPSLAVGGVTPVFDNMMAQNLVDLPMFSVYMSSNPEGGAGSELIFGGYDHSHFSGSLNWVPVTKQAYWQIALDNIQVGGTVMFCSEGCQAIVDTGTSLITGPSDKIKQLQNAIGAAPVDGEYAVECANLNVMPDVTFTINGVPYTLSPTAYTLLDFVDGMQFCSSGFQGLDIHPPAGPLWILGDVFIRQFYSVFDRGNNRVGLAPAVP
# Assay: Inhibition of human recombinant cathepsin E preincubated for 30 mins followed by substrate addition measured after 15 mins by fluorescence analysis
row,SMILES,inhibition
1,COCCCOc1cc(C[C@@H](C[C@H](N)[C@@H](O)C[C@H](C(=O)NCC(C)(C)Cn2cc(CCO)nn2)C(C)C)C(C)C)ccc1OC.Cl,inactive
